bCat nuc transl – modulators of beta-catenin nuclear translocation, primary screen, imaging, HeLa cells, immunofluorescence, high-content; nuclear translocation activity, % at 5 µM; 0.3% of 190,000 active; AID 1665, 2009;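 active means nuclear translocation activity above 50% at 5 µM, with a well cell count of 50 or more; inconclusive means wells under 50 cells across six images, flagged as toxic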;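 further: per-cell ratio of nuclear to cytoplasmic median beta-catenin stain intensity; plate controls were DMSO negative control for no effect and GSK-3 inhibitor IX positive control for full effect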
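Technique: fluorescence imaging of beta-catenin antibody stain plus DAPI / Material: human HeLa cell line / Incubation: compound treatment 24 h, 37°C, 5% CO2 / Read-out basis: % activation of per-cell nuclear versus cytoplasmic median beta-catenin signal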
ROMK mod – ROMK potassium channel modulators, primary screen, cell-based, thallium flux, MLSMR library; ATP-sensitive inward rectifier potassium channel 1 (Homo sapiens), P48048; Tet-inducible ROMK, thallium flux fluorescence; actives lie on both sides; B-score at 10 µM; 2% of 130,000 active; AID 1918, 2009;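 active means signal ratio slope over the read window, or its plate-corrected B-score, at least 3 SD from the plate mean, either direction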;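 further: B-score of the F/F0 ratio slope over 7 to 12 s after thallium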
Target sequence (P48048 whole entry, looked up): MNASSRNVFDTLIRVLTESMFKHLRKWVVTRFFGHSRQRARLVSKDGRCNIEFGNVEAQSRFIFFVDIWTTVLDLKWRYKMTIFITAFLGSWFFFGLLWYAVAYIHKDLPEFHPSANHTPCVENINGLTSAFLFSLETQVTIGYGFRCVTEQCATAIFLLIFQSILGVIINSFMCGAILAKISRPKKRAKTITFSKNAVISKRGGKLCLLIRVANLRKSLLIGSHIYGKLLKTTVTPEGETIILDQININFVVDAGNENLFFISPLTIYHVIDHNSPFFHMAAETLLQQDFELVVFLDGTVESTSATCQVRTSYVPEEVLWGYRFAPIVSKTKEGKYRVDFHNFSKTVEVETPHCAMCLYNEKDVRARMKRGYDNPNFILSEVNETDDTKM
MT stabilizer – microtubule stabilizers in HeLa cells, primary screen, imaging, high-content imaging; HeLa tubulin immunostaining HCS, 24 h; share of cells brighter than vehicle mean+2SD; % tubulin-high responders, % at 10 µM; 0.83% of 200,000 active; AID 2205, 2009;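 active means plate Z-score above 3 for both tubulin-high and condensed-nucleus cell shares, with cell loss under 80%, at 10 µM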;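 further: anti alpha tubulin signal scored within the nucleus-defined area of each cell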
Insulin prom inh – inhibitors of insulin promoter-driven GFP, primary screen, imaging, TRM-6 cells, eGFP reporter, cell count | reporter expression induced with tamoxifen | inhibition, % at 2 µM | 0.9% of 130,000 active | AID 1273, 2008;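 active means inhibition above the mean plus 3 SD, with well images judged a real hit on visual review, cut at about 60% in these data, passing the limit was not always enough; inconclusive means inhibition over the cutoff but images rejected on review; inactive means inhibition not above the cutoff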
HSV replic up – enhancers of HSV replication in host cells, fold increase, host cell viability; maximum fold increase; 0.005% of 220,000 active; HSV replication augmentation in cells; in the data active means maximum fold increase above about 1.5; inconclusive means no clear call, values can overlap the other calls; tested in PC3 cells
An asterisk follows results filed as active; i = inactive; ? = inconclusive; nt = no result shown. The list is not random: actives were taken first. Their share in the collection is about 2.4%.

SMILES	bCat nuc transl	ROMK mod	MT stabilizer	Insulin prom inh	HSV replic up
Cc1cc(C)c(-c2c(O)c3cnn(-c4ccccc4)c3[nH]c2=O)c(C)c1	nt	-0.088	3	67*	i
CCOc1ccc(C(C)=O)cc1CSC(=N)N	0	-0.49	3	nt	i
O=C(Nc1ccc(S(=O)(=O)Nc2ccccc2)cc1)c1ccc(CN2CCOCC2)cc1	1	-2.8	3	nt	i
COc1ccc(-n2c(SCCC(=O)O)nnc2-c2ccncc2)cc1	-1	1.1	3	81*	i
CC(C)S(=O)(=O)c1cnc(-c2ccccn2)nc1N	1	nt	nt	nt	i
O=C(CCc1nnc(CCCc2ccccc2)o1)NCCN1CCOC1=O	0	-0.01	3	nt	i
Cc1ccc(S(=O)(=O)N(C)CC(=O)Nc2cccc(C)n2)cc1	nt	nt	1	79*	i
Cc1c(C(=O)C(=O)N2c3ccc(F)cc3CCC2C)c2ccccc2n1C (stereo unspecified)	68*	nt	6	-26	i
O=C1CC(c2ccccc2F)c2cc3c(cc2N1)CCC3 (stereo unspecified)	131*	nt	44*	nt	nt
COc1ccc(NC(=O)c2cc([N+](=O)[O-])ccc2O)cc1	-1	4.5*	3	nt	i
COC(=O)C1=C(C(=O)OC)SC(=C2C(=S)C(C)(C)N(C(=O)C(C)C)c3ccccc32)S1	-5	-0.61	2	40	i
COc1ccc(C(=O)Nc2ccccc2C(=O)O)cc1Cl	-1	0.063	2	-3	i
CCCc1nc(C(C)(C)O)c(C(=O)O)n1Cc1ccc(-c2ccccc2-c2nn[nH]n2)cc1	-1	nt	nt	nt	i
CC(N)=Nc1ccc([N+](=O)[O-])cc1	0	0.8	2	nt	i
CC/C(C)=N/Oc1nc(C)cc(C)n1	0	nt	nt	nt	i
Cc1ccc(S(=O)(=O)C2(C(=O)NCc3ccc4c(c3)OCO4)CC2)cc1	-1	nt	3	nt	i
Cc1c(C(=O)OCC(C)C)[nH]c2c1C(=O)CC(c1cccs1)C2 (stereo unspecified)	295*	nt	13*	-100	i
COc1ccc(/C=N/NC(=O)CCn2cnc(-c3ccccc3)c2-c2ccccc2)cc1OC	46	nt	22*	45	i
Cc1ccc(C(=O)N/N=C2/NC(=O)CC(C(=O)Nc3ccccc3)S2)cc1 (stereo unspecified)	-3	nt	7	nt	i
O=C(CCl)c1ccc2[nH]c(=O)oc2c1	-1	nt	nt	nt	i
O=C(N/N=C/c1cccs1)C1CC(=O)N(c2ccccc2)C1 (stereo unspecified)	8	0.15	1	-6	i
COc1cccc(-c2nnc(NC(=O)c3ccc(Cl)s3)o2)c1	0	1.9*	8	-149	nt
CCc1ccc(NC(=O)C2C3/C=C\CCCCC32)cc1 (stereo unspecified)	1	0.036	2	-23	i
CCCC(=O)N1c2ccccc2C(=C2SC(C(=O)OC)=C(C(=O)OC)S2)C(=S)C1(C)C	-1	nt	42*	54	i
CC(C)c1nc2sc3c(=S)nc[nH]c3c2c2c1CCC2	0	5.2*	nt	nt	i
SMILES	bCat nuc transl	ROMK mod	MT stabilizer	Insulin prom inh	HSV replic up
NCCCC[C@H]1CNC(=O)C(=O)N1CCc1cccc(F)c1	0	nt	nt	nt	i
CC1C/C(=C/c2ccccn2)C(=O)/C(=C/c2ccccn2)C1 (stereo unspecified)	23	-4.7*	39*	?	i
N#C/C(=C\c1cccs1)c1nc2ccccc2[nH]1	-2	-0.57	2	85*	i
N#CN(Cc1ccccc1)Cc1ccccc1	-2	nt	nt	nt	i
CC(=O)Nc1ccc(NC(=O)c2cccc3c2-c2ccccc2C3=O)cc1	-1	0.37	5	75*	i
Cc1ccc(C(O)P(=O)(OCc2ccccc2)c2ccc(N(C)C)cc2)cc1 (stereo unspecified)	0	nt	nt	nt	i
O=C1OC(c2ccc3c(c2)OCO3)N(C(=O)c2ccc(Cl)c(Cl)c2)c2ccccc21 (stereo unspecified)	0	0.53*	2	-3	i
Cc1cc(Nc2ccccc2)nc(NCc2ccccc2)n1	-1	nt	11	nt	i
O=C1CC(c2ccccc2Br)c2cc3c(cc2N1)CCC3 (stereo unspecified)	1	-0.65	21*	nt	i
O=C1C2CC=CCC2C(=O)N1Cc1nnc(-c2ccccc2Br)o1 (stereo unspecified)	2	0.65	nt	nt	i
COc1ccc2[nH]c3c(c2c1)CCNC3C1CC=C(C)CC1 (stereo unspecified)	51*	-0.56	9.3*	nt	i
N#Cc1c(NC(=O)/C=C/c2ccco2)sc2c1CCCC2	106*	nt	5	nt	nt
CSCCC(NS(=O)(=O)c1ccccc1F)C(=O)NC(C)c1ccccc1 (stereo unspecified)	-1	-0.48	6	-45	i
Cc1[nH]n(-c2ccccc2)c(=O)c1/C=N/NC(=O)C(C)C	3	0.7	4	nt	i
CC(=O)N1c2ccc(Cl)cc2C2C=CCC2C1c1cccc2ccccc12 (stereo unspecified)	82*	nt	12*	-13	i
CCOc1ccccc1N(CC(=O)Nc1ccc2c(c1)OCCO2)S(C)(=O)=O	-7	nt	4	82*	i
CCN(CC)CCn1c2ccccc2c2nc3ccc([N+](=O)[O-])cc3cc21	0	0.096	nt	nt	i
O=C1C=C(c2cccc(O)c2)CCC1	nt	nt	nt	nt	i
O=C1CCCCC/C1=N/Nc1ccc(OCc2ccccc2)cc1	2	nt	nt	nt	i
O=C(c1ccc(Br)s1)N1CCCC1	5	0.017	4	70*	i
CCOC(=O)c1[nH]c(C)c(C(=O)c2cc(F)ccc2F)c1C	55*	nt	13	70*	nt
O=C(Cc1ccccc1)Nc1ccc(N2CCCC2)cc1	nt	0.037	1	-19	i
Oc1c(/C=N/Nc2cccc3cccnc23)ccc2ccccc12	-1	0.28	3	73*	i
CSc1ccc(NC(=O)N2CC=C(n3c(=O)[nH]c4ccccc43)CC2)cc1	-2	1.8	31*	64*	i
Cc1nc(C(=O)Nc2ccc(Cl)cc2)sc1C1(C)CC(c2cccc([N+](=O)[O-])c2)=NO1 (stereo unspecified)	nt	nt	nt	nt	i
Cc1nc(NC(=O)/C=C/c2ccco2)sc1C	-3	1.8	16*	-20	i
CCOc1ccccc1N/C=C(\C#N)c1nc2ccccc2n1C	2	0.77	2	72*	i
O=C(COC(=O)c1ccc(NS(=O)(=O)c2cccs2)cc1O)Nc1nc2ccccc2s1	-2	-0.11	3	nt	i

Screening results deposited in PubChem by several laboratories.
